The values that follow come from ChEMBL document CHEMBL1138832, “N2-substituted O6-cyclohexylmethylguanine derivatives: potent inhibitors of cyclin-dependent kinases 1 and 2” (J Med Chem, 2004).

The target in assay [1] is Cyclin-dependent kinase 1/cyclin B (Homo sapiens, UniProt P06493). As to the kind of experiment: Inhibitory activity against cyclin-dependent kinase 1-cyclin B. The class given is protein-complex assay. An outline of the steps: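 CDK1/cyclin B1 enzyme from starfish (Marthasterias glacialis) oocytes; kinase inhibition assayed by a method from earlier work.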
Assay [2] has as its target T1, Cyclin-dependent kinase 2/cyclin A (Homo sapiens, UniProt P24941). As to the kind of experiment: (§1) Inhibition of Cyclin-dependent kinase 2-Cyclin A3 at 10 uM. Type of assay: protein-complex assay. An outline of the steps:
(§2)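 Human CDK2/cyclin A kinase inhibition assay run by an earlier-published method. Solubility limited the highest concentration that could be tested to 10 µM.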

The target in assay [3] is Cyclin-dependent kinase 1/cyclin B (starfish). As to the kind of experiment: Inhibition of Cyclin-dependent kinase 1-cyclin B at 10 uM.
Assay [4] has as its target T2, Cyclin-dependent kinase 2/cyclin A (Homo sapiens) (UniProt P24941+P20248+P78396). The description is as §1. The class given is protein-complex assay. An outline of the steps:
as §2

Assay [5] has as its system Cyclin-dependent kinase 1/cyclin B (starfish). As to the kind of experiment: Inhibition of Cyclin-dependent kinase 1-cyclin B at 10 uM. Particulars: Asteroidea.
Assay [6] addresses T1, Cyclin-dependent kinase 2/cyclin A. The experiment in a line: Inhibition of cyclin-dependent kinase 2-cyclin A3 (CDK2). The class given is protein-complex assay.
For assay [7], the target named is T2, Cyclin-dependent kinase 2/cyclin A (Homo sapiens). As to the kind of experiment: Inhibition of cyclin-dependent kinase 2/Cyclin A3 at 10 uM. Type of assay: protein-complex assay. Put shortly:
as §2

Assay [8] concerns the target T1, Cyclin-dependent kinase 2/cyclin A. As to the kind of experiment: Inhibition of Cyclin-dependent kinase 2-Cyclin A3 at 100 uM. Type of assay: protein-complex assay.
Assay [9] addresses Cyclin-dependent kinase 1/cyclin B (starfish). The experiment in a line: Inhibition of Cyclin-dependent kinase 1-cyclin B at 100 uM.
The target in assay [10] is Cyclin-dependent kinase 1/cyclin B (Homo sapiens) (UniProt P06493+P14635+Q8WWL7+O95067). The experiment in a line: Inhibition of cyclin-dependent kinase 1/Cyclin B at 10 uM. The class given is protein-complex assay. As to conditions: Marthasterias glacialis. Put shortly: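 Starfish (Marthasterias glacialis) oocyte CDK1/cyclin B1 kinase inhibition assay run by an earlier-published method. Solubility limited the highest concentration that could be tested to 10 µM.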

In general, IC50 refers to the midpoint of a concentration-inhibition curve. A lower IC50 goes with inhibition by little substance. `C[S+]([O-])c1ccc(Nc2nc(OCC3CCCCC3)c3[nH]cnc3n2)cc1` (stereo unspecified) showed an IC50 in [1] of 0.2 µM.
Consider `CNS(=O)(=O)c1ccc(Nc2nc(OCC3CCCCC3)c3nc[nH]c3n2)cc1`, for which the IC50 in [1] was determined as 0.009 µM.
For `COC(=O)c1ccc(Nc2nc(OCC3CCCCC3)c3nc[nH]c3n2)cc1`, the IC50 in assay [2] was found to be 25 µM; in [3] it was 66 µM.
A word on the inhibition: it is the relative decrease from the control value, in per cent. Low readings indicate a response near the control, high ones a response far below the control. `Fc1nc(OCC2CCCCC2)c2[nH]cnc2n1`: the results for the inhibition in assay [4] and in assay [5] were 4% and 7%, respectively.
`CCNc1nc(OCC2CCCCC2)c2[nH]cnc2n1`: the IC50 in assay [1] came out at 3.3 µM; in assay [6], 2.8 µM.
With `CC(C)[C@@H](CO)Nc1nc(OCC2CCCCC2)c2[nH]cnc2n1`, the inhibition in [4] was 19%; in assay [5], 1%.
`CC(C)[C@H](CO)Nc1nc(OCC2CCCCC2)c2[nH]cnc2n1`: the inhibition stood at 20% in assay [7] and 2% in assay [5].
Regarding `Clc1cc(Cl)cc(Nc2nc(OCC3CCCCC3)c3[nH]cnc3n2)c1`, the figures for the IC50 in assay [1] and in assay [6] were 13 µM and 12 µM, respectively.
For `NS(=O)(=O)c1ccc(CNc2nc(OCC3CCCCC3)c3[nH]cnc3n2)s1`, in that order: 5.7 µM and 5 µM.
In [1], `CN(C)S(=O)(=O)c1ccc(Nc2nc(OCC3CCCCC3)c3nc[nH]c3n2)cc1` returned an IC50 of 0.077 µM.
`OCc1cccc(Nc2nc(OCC3CCCCC3)c3[nH]cnc3n2)c1` gave an IC50 in assay [1] of 0.3 µM.
Regarding `CC(C)Nc1nc(OCC2CCCCC2)c2[nH]cnc2n1`, the results for the IC50 in assay [1] and in [6] were 2 µM and 1.2 µM, respectively.
In assay [1], `CN(C)C(=O)c1ccc(Nc2nc(OCC3CCCCC3)c3[nH]cnc3n2)cc1` yielded an IC50 of 0.6 µM.
As to `CN(C)c1nc(OCC2CCCCC2)c2[nH]cnc2n1`, the figures for the inhibition in assay [4] and in [5] were 31% and 27%, respectively.
Take `NS(=O)(=O)c1cccc(Nc2nc(OCC3CCCCC3)c3nc[nH]c3n2)c1`: the midpoint of inhibition in assay [1], the IC50, lay at 0.24 µM.
With `COc1ccc(Oc2nc(OCC3CCCCC3)c3[nH]cnc3n2)cc1`, the IC50 in [8] came out at 42 µM; in [9], 10 µM.
For the compound `CNC(=O)c1ccc(Nc2nc(OCC3CCCCC3)c3nc[nH]c3n2)cc1`, the results for the IC50 in [1] and in [6] were 0.4 µM and 0.2 µM, respectively.
In the case of `Brc1cccc(Nc2nc(OCC3CCCCC3)c3[nH]cnc3n2)c1`, in assay [1], 5.3 µM corresponded to half-maximal inhibition (IC50).
On the same count and under the same terms, for `COc1cccc(Nc2nc(OCC3CCCCC3)c3[nH]cnc3n2)c1` the value was 2.2 µM.
Still for that read-out and setting: under `N#CCc1ccc(Nc2nc(OCC3CCCCC3)c3[nH]cnc3n2)cc1` stands 0.3 µM.
The same measure, in the same setting: for `COc1ccc(Nc2nc(OCC3CCCCC3)c3[nH]cnc3n2)cc1` the value was 0.79 µM.
Take `CCc1cccc(Nc2nc(OCC3CCCCC3)c3[nH]cnc3n2)c1`: the values for the inhibition in [10] and in assay [4] were 32% and 37%, respectively. In addition, the IC50 in [1] is 37 µM; in assay [6], 52 µM.
`CSc1cccc(Nc2nc(OCC3CCCCC3)c3nc[nH]c3n2)c1` registered an IC50 in assay [1] of 2.4 µM.
With `CC(=O)c1ccc(Nc2nc(OCC3CCCCC3)c3[nH]cnc3n2)cc1`, half-maximal inhibition in [1] (IC50) required 0.5 µM.
In the case of `Fc1ccc(Nc2nc(OCC3CCCCC3)c3[nH]cnc3n2)cc1`, the results for the inhibition in assay [4] and in assay [5] were 27% and 20%, respectively.
In assay [1], `c1ccc(Nc2nc(OCC3CCCCC3)c3nc[nH]c3n2)cc1` had an IC50 of 1.6 µM.
As for `Fc1ccc(Nc2nc(OCC3CCCCC3)c3[nH]cnc3n2)cc1Cl`, the inhibition in assay [4] came to 68%; in [5], 73%.
On to `OCCNc1nc(OCC2CCCCC2)c2[nH]cnc2n1`, for which the IC50 in [1] was 3.2 µM; in assay [6], 2.8 µM.
`NS(=O)(=O)c1ccc(NNc2nc(OCC3CCCCC3)c3[nH]cnc3n2)cc1`: the results for the IC50 in assay [1] and in assay [6] were 8.9 µM and 4.3 µM, respectively.
Consider `O=C(O)c1ccc(Nc2nc(OCC3CCCCC3)c3nc[nH]c3n2)cc1`, for which the IC50 was 1 µM in assay [1] and 0.8 µM in assay [6].
In the case of `CC[C@@H](CO)Nc1nc(OCC2CCCCC2)c2[nH]cnc2n1`, the inhibition in assay [4] was 52%; in assay [5] it was 29%.
`COc1cc(Nc2nc(OCC3CCCCC3)c3[nH]cnc3n2)ccc1S(N)(=O)=O` had an IC50 in assay [1] of 0.103 µM.
With `Fc1cccc(Nc2nc(OCC3CCCCC3)c3[nH]cnc3n2)c1`, the inhibition in assay [4] amounted to 62%; in assay [5], 69%.
Regarding `NC(=O)Cc1ccc(Nc2nc(OCC3CCCCC3)c3nc[nH]c3n2)cc1`, the IC50 in [1] came to 0.14 µM; in assay [6], 0.13 µM.
For `CNc1nc(OCC2CCCCC2)c2[nH]cnc2n1`, in that order: 5.3 µM and 5 µM.
For `Clc1nc(OCC2CCCCC2)c2[nH]cnc2n1`, the inhibition in assay [4] was 5%; in [5], 6%.
In the case of `c1csc(CNc2nc(OCC3CCCCC3)c3[nH]cnc3n2)c1`, the values for the IC50 in assay [1] and in [6] were 0.7 µM and 1.7 µM, respectively.
Turning to `CC[C@H](CO)Nc1nc(OCC2CCCCC2)c2[nH]cnc2n1`, the inhibition in assay [4] is 62%; in [5], 43%.
For `CSc1ccc(Nc2nc(OCC3CCCCC3)c3[nH]cnc3n2)cc1`, in that order: 18% and 10%.
